The list is not random: actives were taken first. Their share in the collection is about 2.8%.
pPAFAH FP inh = pPAFAH enzyme inhibitors, primary screen, biochemical, fluorescence polarization, human | AID 463082, 2010 | recombinant pPAFAH, FP-rhodamine probe fluorescence polarization | 1.5% of 330,000 active | inhibition, % at 3.39 µM;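 active = inhibition above the mean inhibition across the screen plus 3 SD, cut at about 25% in these data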;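 note: inhibitors block binding of the rhodamine activity-based probe so polarization drops; 0% = enzyme with DMSO and 100% = wells lacking pPAFAH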
HTRA1 inh = HTRA1 serine protease inhibitors, primary screen, biochemical, fluorescence polarization, HTS | Q92743 | recombinant HTRA1, FP-rhodamine activity-based probe | inhibition, % at 5.96 µM | 0.5% of 340,000 active | AID 504803, 2011; in the data active = inhibition above about 36%;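 note: 0% = enzyme with DMSO and 100% = wells lacking enzyme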
PAFAH1B2 inh = PAFAH1B2 enzyme inhibitors, primary screen, biochemical, fluorescence polarization, human; Platelet-activating factor acetylhydrolase IB subunit alpha2 (Homo sapiens), P68402; 1.2% of 340,000 active; AID 492953, 2010; inhibition, % at 3.39 µM; recombinant PAFAH1B2, FP-rhodamine activity probe;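 active = inhibition above the mean of all tested compounds plus 3 SD, cut at about 24% in these data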;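 note: 0% = enzyme with DMSO and 100% = wells lacking PAFAH1B2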
Target sequence (P68402 whole entry, looked up): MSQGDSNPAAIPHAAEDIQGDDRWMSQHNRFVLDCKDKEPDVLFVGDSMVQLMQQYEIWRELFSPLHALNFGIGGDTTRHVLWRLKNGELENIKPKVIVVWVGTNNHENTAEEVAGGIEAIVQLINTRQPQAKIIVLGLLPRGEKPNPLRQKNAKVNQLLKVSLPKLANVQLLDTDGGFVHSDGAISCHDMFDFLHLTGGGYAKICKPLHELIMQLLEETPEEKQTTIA
PAFAH1B3 inh = PAFAH1B3 enzyme inhibitors, primary screen, biochemical, fluorescence polarization, human; Platelet-activating factor acetylhydrolase IB subunit alpha1 (Homo sapiens), Q15102; recombinant PAFAH1B3, FP-rhodamine probe; inhibition, % at 3.39 µM; 0.28% of 340,000 active; AID 492972, 2010;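 active = inhibition above the screen-wide average of all tested compounds plus 3 SD, cut at about 25% in these data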;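 note: 0% = enzyme with DMSO only and 100% = wells lacking PAFAH1B3 protein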
Target sequence (Q15102 whole entry, looked up): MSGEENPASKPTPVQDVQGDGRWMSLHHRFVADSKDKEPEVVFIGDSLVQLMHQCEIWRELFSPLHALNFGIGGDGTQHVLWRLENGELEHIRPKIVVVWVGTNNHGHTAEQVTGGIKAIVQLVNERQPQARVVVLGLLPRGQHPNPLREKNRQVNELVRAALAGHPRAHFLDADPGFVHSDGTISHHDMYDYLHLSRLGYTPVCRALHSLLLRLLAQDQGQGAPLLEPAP
PAFAH2 inh = PAFAH2 enzyme inhibitors, primary screen, biochemical, fluorescence polarization, human. 0.99% of 340,000 active. AID 492956, 2010. recombinant PAFAH2, FP-rhodamine activity probe. inhibition, % at 3.39 µM. Platelet-activating factor acetylhydrolase 2, cytoplasmic (Homo sapiens), Q99487;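 active = inhibition above the mean over all tested compounds plus 3 SD, cut at about 30% in these data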;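 note: inhibitors block probe labeling of enzyme so polarization drops; 0% = enzyme with DMSO and 100% = wells lacking PAFAH2 protein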
ABHD4 inh = ABHD4 inhibitors, primary screen, biochemical, fluorescence polarization, mouse; (Lyso)-N-acylphosphatidylethanolamine lipase (Mus musculus), Q8VD66; purified mABHD4, FP-Rh probe fluorescence polarization; inhibition, % at 8.92 µM; 0.54% of 370,000 active; AID 720543, 2013;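 active = inhibition exceeding the mean over every tested compound plus 3 SD, cut at about 30% in these data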;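 note: 0% = plate median of compound wells and 100% = S159A mutant with DMSO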
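Assay system: mABHD4 protein; medium: HEPES pH 7.0, NaCl, Pluronic buffer; dosing: 8.92 µM, single dose; schedule: 45 min + 60 min at 25 °C; signal: FP readout, ex 525 nm / em 598 nm; read-out: normalized percent inhibition of probe labeling; repeats: single replicate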
PAFAH2 confirm = PAFAH2 enzyme inhibitors, confirmation, biochemical, fluorescence polarization, human. inhibition, % at 3.39 µM. 65% of 2,300 active. shares compounds with PAFAH2 inh. recombinant PAFAH2, FP-rhodamine activity probe;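 active = mean inhibition over three repeats above a set limit taken from the earlier primary screen, cut at about 30% in these data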;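 note: inhibitor blocks binding of rhodamine activity probe so polarization falls; 0% = enzyme with DMSO and 100% = wells lacking PAFAH2 protein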
Active calls of the source: *; . = no result given.

SMILES	pPAFAH FP inh	HTRA1 inh	PAFAH1B2 inh	PAFAH1B3 inh	PAFAH2 inh	ABHD4 inh	PAFAH2 confirm
CC(C)c1nc(N(C)S(C)(=O)=O)nc(-c2ccc(F)cc2)c1/C=C/[C@H](O)C[C@@H](O)CC(=O)O	.	.	.	.	.	9	.
O=C(COC(=O)/C=C/c1cccc(F)c1)NC1CCCCC1	.	-1	.	.	.	-2	.
CC(=O)Nc1ccc2c(O)cc(S(=O)(=O)O)cc2c1	.	5	7	12	-2	13	.
Cc1cccc(-c2cccc3c4c([nH]c23)[C@@H]2C[C@H]3[C@@H](C(=O)N2CC4)[C@H](C)ON3C)c1	.	.	.	.	.	6	.
O=C(O)c1ccc(N=c2oc3cc(O)ccc3cc2C(=O)NCc2ccccc2)cc1	7	-8	9	16	54*	-1	40*
O=C(COC(=O)c1ccc2c(c1)OCCO2)NCCc1ccccc1	12	10	4	7	46*	0	41*
Cc1ccc(OCCOc2c(Cl)cc(Cl)cc2Cl)c([N+](=O)[O-])n1	.	.	.	.	.	-3	.
CCS(=O)(=O)c1ccc(O)c(NC(=O)COc2ccc(OC)cc2)c1	4	1	0	4	18	3	.
O=c1[nH]c(=S)[nH]c2nc(-c3ccccc3)cnc12	-2	2	4	9	1	9	.
O=C(N/N=C1/C(=O)c2cccc3cccc1c23)c1ccc(Cl)cc1	11	2	7	12	56*	10	35*
CCOC(=O)CC[C@@H]1CC[C@]2(CCCN(C(=O)c3ccno3)C2)O1	.	.	.	.	.	-2	.
CCOC(=O)[C@]12CCCC3=C1N(CCC3)C(=O)[C@@H](CC(=O)NCc1ccc(OC)c(OC)c1)C2	.	.	.	.	.	-5	.
O=C(N[C@@H](Cc1ccccc1)C(=O)NCP(=O)(O)OC(Cc1ccccc1)C(=O)O)OCc1ccccc1 (stereo partly specified)	.	.	.	.	.	1	.
CC(=O)N1CCN(S(=O)(=O)c2cccc(C(=O)OCC(=O)Nc3c(Cl)cccc3C(F)(F)F)c2)CC1	.	-1	4	2	44*	-4	32*
O=C(Cc1ccccc1F)N1CCC(n2nnc3ncccc32)CC1	.	.	.	.	.	1	.
COC(=O)CC1CCc2cc(C)cc(C(=O)CC(C)C)c2O1 (stereo unspecified)	.	.	.	.	.	10	.
CCOc1ncccc1C(=O)OCC(=O)Nc1cccc(S(N)(=O)=O)c1	6	5	-3	3	33*	-1	15
C=CCNC(=O)/C=C/c1cccs1	2	-4	7	1	8	3	.
O=C(COC(=O)c1ccccc1)NC12CC3CC(CC(C3)C1)C2	5	-3	3	2	79*	3	89*
COc1ccccc1/C=C/C1=NC(=C\C=C/c2ccccc2)/C(=O)O1	12	-22	-10	-5	-7	8	.
Cc1cc(C)cc(NC(=O)C2(C(=O)C3CC3)CC(c3ccccc3C(F)(F)F)=NO2)c1 (stereo unspecified)	.	.	.	.	.	-11	.
Cc1cccc(C(=O)OCC(=O)N2CCCC2=O)c1O	-3	-7	1	4	38*	-1	22
Cc1c(Cl)cccc1N=C1SCCN1C(=O)CN1C(=O)NC2(CCCC2)C1=O	13	-18	7	5	30*	0	18
c1ccc(-c2nnc(-c3ccco3)o2)cc1	-1	7	0	0	-3	6	.
O=C(NC1CCCN(C2Cc3ccccc3C2)C1)c1ccc(F)cc1Cl (stereo unspecified)	2	-1	2	1	42*	6	16
COc1ccccc1/C=C/C(=O)OCC(=O)NCc1ccc2c(c1)OCO2	14	-2	5	6	51*	-1	33*
